According to ChEMBL document CHEMBL1255444, “In vitro antibacterial activities of JNJ-Q2, a new broad-spectrum fluoroquinolone” (Antimicrob Agents Chemother, 2010):
≈ marks a conversion by molar mass, not a printed value. Calls of active or inactive are those of the source. No cut-off for these calls is given here.

Tests used:
Staphylococcus aureus [1] = experiment: Antibacterial activity against methicillin-resistant Staphylococcus aureus isolate OC8525 harboring wild type quinolone resistance-determining region assessed as >= 4 fold increase in bactericidal activity by broth microdilution method in presence of 20 ug/ml reserpine; format: functional, organism-based
Staphylococcus aureus [2] = experiment: Antibacterial activity against methicillin-resistant Staphylococcus aureus isolate OC12501 assessed as >= 4 fold increase in bactericidal activity by broth microdilution method in presence of 20 ug/ml reserpine; format: functional, organism-based
Staphylococcus aureus [3] = experiment: Antibacterial activity against methicillin-resistant Staphylococcus aureus isolate OC8530 harboring gyrA S84L and parC I143V mutant gene assessed as >= 4 fold increase in bactericidal activity by broth microdilution method in presence of 20 ug/ml reserpine; format: functional, organism-based
Staphylococcus aureus [4] = experiment: Antibacterial activity against methicillin-resistant Staphylococcus aureus isolate OC17042 harboring gyrA S84L/G106D, parC S80F and parE D732N mutant gene assessed as >= 4 fold increase in bactericidal activity by broth microdilution method in presence of 20 ug/ml reserpine; format: functional, organism-based
Staphylococcus aureus [5] = experiment: Antibacterial activity against methicillin-resistant Staphylococcus aureus isolate OC4222 harboring gyrA S84L and parC S80F mutant gene assessed as >= 4 fold increase in bactericidal activity by broth microdilution method in presence of 20 ug/ml reserpine; format: functional, organism-based
Staphylococcus aureus [6] = experiment: Antibacterial activity against methicillin-resistant Staphylococcus aureus isolate OC11696 assessed as >= 4 fold increase in bactericidal activity by broth microdilution method in presence of 20 ug/ml reserpine; format: functional, organism-based
Staphylococcus aureus [7] = experiment: Antibacterial activity against methicillin-resistant Staphylococcus aureus isolate OC11521 harboring gyrA S84L/S85P, parC E84G mutant gene assessed as >= 4 fold increase in bactericidal activity by broth microdilution method in presence of 20 ug/ml reserpine; format: functional, organism-based
Serratia marcescens = experiment: Antibacterial activity against Serratia marcescens by broth microdilution method; format: functional
Summary of the method: (§1)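 MICs by CLSI M07-A7 broth microdilution in cation-adjusted Mueller-Hinton medium. For S. pneumoniae the medium was supplemented with 5% lysed horse blood. CLSI quality control strains were run alongside as appropriate.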

Citrobacter freundii = experiment: Antibacterial activity against Citrobacter freundii by broth microdilution method; format: functional; summary of the method: as §1
Moraxella catarrhalis = experiment: Antibacterial activity against Moraxella catarrhalis by broth microdilution method; format: functional; summary of the method: as §1
Streptococcus pneumoniae = experiment: Antibacterial activity against Streptococcus pneumoniae ATCC 49619 by broth microdilution method; format: functional; summary of the method: as §1
Haemophilus influenzae = experiment: Antibacterial activity against Haemophilus influenzae by broth microdilution method; format: functional; summary of the method: as §1
Escherichia coli = experiment: Antibacterial activity against ciprofloxacin-resistant Escherichia coli by broth microdilution method; format: functional
Summary of the method: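 CLSI M07-A7 broth microdilution MIC. Medium was cation-adjusted Mueller-Hinton broth. For S. pneumoniae it was Mueller-Hinton supplemented with 5% lysed horse blood. CLSI quality-control strains were included as appropriate.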

Proteus mirabilis = experiment: Antibacterial activity against Proteus mirabilis by broth microdilution method; format: functional; summary of the method: as §1

SMILES	Activity (Staphylococcus aureus [1])	Activity (Staphylococcus aureus [2])	Activity (Staphylococcus aureus [3])	Activity (Staphylococcus aureus [4])	Activity (Staphylococcus aureus [5])	Activity (Staphylococcus aureus [6])	Activity (Staphylococcus aureus [7])	MIC50 (Streptococcus pneumoniae)	MIC90 (Streptococcus pneumoniae)	other results
CCn1cc(C(=O)O)c(=O)c2cc(F)c(N3CCNCC3)cc21	Active	Active	Active	Active	Active	Active	Active	–	–	–
CO/N=C1\CN(c2nc3c(cc2F)c(=O)c(C(=O)O)cn3C2CC2)CC1CN (stereo unspecified) [GEMIFLOXACIN]	–	–	–	–	–	–	–	0.03 mg/L (≈ 0.077 µM)	0.5 mg/L (≈ 1.28 µM)	MIC50 (Serratia marcescens): 0.25 mg/L (≈ 0.642 µM); MIC90 (Serratia marcescens): 0.5 mg/L (≈ 1.28 µM); MIC50 (Citrobacter freundii): 1 mg/L (≈ 2.57 µM); MIC90 (Citrobacter freundii): > 4 mg/L; MIC (Moraxella catarrhalis): ≤ 0.015 mg/L; MIC50 (Moraxella catarrhalis): ≤ 0.015 mg/L; MIC90 (Moraxella catarrhalis): ≤ 0.015 mg/L; MIC50 (Haemophilus influenzae): ≤ 0.004 mg/L; MIC90 (Haemophilus influenzae): 0.008 mg/L (≈ 0.0205 µM); MIC50 (Escherichia coli): 32 mg/L (≈ 82.2 µM); MIC90 (Escherichia coli): 64 mg/L (≈ 164 µM); MIC50 (Proteus mirabilis): 0.12 mg/L (≈ 0.308 µM); MIC90 (Proteus mirabilis): 0.25 mg/L (≈ 0.642 µM)
CC[C@H]1OC(=O)[C@H](C)[C@@H](O[C@H]2C[C@@](C)(OC)[C@@H](O)[C@H](C)O2)[C@H](C)[C@@H](O[C@@H]2O[C@H](C)C[C@H](N(C)C)[C@H]2O)[C@](C)(O)C[C@@H](C)C(=O)[C@H](C)[C@@H](O)[C@]1(C)O [ERYTHROMYCIN]	–	–	–	–	–	–	–	0.06 mg/L (≈ 0.0818 µM)	16 mg/L (≈ 21.8 µM)	–
CC[n+]1c(-c2ccccc2)c2cc(N)ccc2c2ccc(N)cc21	Active	Active	Active	Active	Active	Active	Active	–	–	–
